Results published in ChEMBL document CHEMBL1133134, “Inhibition of dopamine receptors by endogenous amines: binding to striatal receptors and pharmacological effects on locomotor activity” (Bioorg Med Chem Lett, 2000).

Key:
Format in all cases: subcellular, Brain
D(2) dopamine receptor = D(2) dopamine receptor (Rattus norvegicus, UniProt P61169); experiment: The compound has been evaluated for its binding affinity towards Dopamine receptor D2 by displacing the radioligand [3H]YM-09151-2 (0.5 nM) in rat striatal synaptosomes.
Procedure, shortened: (§1)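 Rat striatal synaptosomes were incubated with a ³H-labelled radioligand. Nonspecific binding was defined with excess unlabelled ligand and subtracted: SCH23390 for D1, sulpiride for D2 and GBR12909 for the dopamine transporter. Ki was calculated from IC50 as IC50/(1+[L]/KD), where [L] is the radioligand concentration and KD its dissociation constant.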

[1] = target: Sodium-dependent dopamine transporter (Rattus norvegicus, UniProt P23977); experiment: The compound has been evaluated for its binding affinity towards Dopamine transporter by displacing the radioligand [3H]GBR-12935 (1.0 nM) in rat striatal synaptosomes.; procedure, shortened: as §1
D(1A) dopamine receptor = D(1A) dopamine receptor (Rattus norvegicus, UniProt P18901); experiment: The compound has been evaluated for its binding affinity towards Dopamine receptor D1 by displacing the radioligand [3H]SCH-23390 (1.5 nM) in rat striatal synaptosomes.; procedure, shortened: as §1
D(1A) dopamine receptor, sequence (P18901 whole entry): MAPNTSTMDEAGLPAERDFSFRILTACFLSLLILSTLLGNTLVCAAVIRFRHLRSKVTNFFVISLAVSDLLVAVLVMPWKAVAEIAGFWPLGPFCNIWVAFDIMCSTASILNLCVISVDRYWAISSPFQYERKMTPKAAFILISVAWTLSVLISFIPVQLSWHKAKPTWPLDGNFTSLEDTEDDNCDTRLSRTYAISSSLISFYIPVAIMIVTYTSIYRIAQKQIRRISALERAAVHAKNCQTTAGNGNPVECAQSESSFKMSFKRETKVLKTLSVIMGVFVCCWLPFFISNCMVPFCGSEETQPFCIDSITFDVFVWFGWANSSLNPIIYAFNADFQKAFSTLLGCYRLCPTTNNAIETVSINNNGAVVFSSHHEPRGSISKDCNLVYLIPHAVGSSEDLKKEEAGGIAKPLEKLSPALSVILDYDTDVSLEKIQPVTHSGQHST

Sodium-dependent dopamine transporter, sequence (P23977 whole entry): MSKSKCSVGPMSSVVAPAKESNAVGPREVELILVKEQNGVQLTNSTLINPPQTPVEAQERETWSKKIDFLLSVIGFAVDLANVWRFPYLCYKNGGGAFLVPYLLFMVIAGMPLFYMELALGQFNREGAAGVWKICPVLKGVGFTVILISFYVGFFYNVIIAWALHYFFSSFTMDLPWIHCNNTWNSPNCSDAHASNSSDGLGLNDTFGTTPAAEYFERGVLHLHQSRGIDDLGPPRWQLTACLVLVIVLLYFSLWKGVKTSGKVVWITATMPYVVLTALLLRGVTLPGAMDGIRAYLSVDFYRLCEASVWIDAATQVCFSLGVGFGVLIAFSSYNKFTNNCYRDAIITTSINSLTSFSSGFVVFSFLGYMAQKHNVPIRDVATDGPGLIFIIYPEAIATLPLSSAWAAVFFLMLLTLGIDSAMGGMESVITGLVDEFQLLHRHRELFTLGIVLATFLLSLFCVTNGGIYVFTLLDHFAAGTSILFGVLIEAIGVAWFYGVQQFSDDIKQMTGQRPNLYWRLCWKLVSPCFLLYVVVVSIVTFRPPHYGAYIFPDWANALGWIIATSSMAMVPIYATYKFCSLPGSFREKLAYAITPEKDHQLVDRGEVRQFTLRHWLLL
D(2) dopamine receptor, sequence (P61169 whole entry): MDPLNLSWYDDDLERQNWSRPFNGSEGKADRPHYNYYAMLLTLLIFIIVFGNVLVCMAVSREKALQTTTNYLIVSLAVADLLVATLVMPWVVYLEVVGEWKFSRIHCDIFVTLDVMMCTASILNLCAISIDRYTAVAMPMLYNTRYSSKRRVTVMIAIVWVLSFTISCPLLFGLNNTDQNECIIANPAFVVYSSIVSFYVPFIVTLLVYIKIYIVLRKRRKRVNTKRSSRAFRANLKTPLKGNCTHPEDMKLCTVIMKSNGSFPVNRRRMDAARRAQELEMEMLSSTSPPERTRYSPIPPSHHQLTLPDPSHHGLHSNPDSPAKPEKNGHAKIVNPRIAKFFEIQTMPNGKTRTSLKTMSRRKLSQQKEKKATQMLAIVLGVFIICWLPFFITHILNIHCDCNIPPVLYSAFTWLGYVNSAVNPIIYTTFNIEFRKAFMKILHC

Question: Which results are given for c1ccc(CC2NCCc3ccccc32)cc1 (centres undefined)?
Answer: Ki (D(2) dopamine receptor): 3.57 µM; Ki [1]: 36.6 µM; Ki (D(1A) dopamine receptor): 249 µM

Question: Which results are given for Oc1cc2c(cc1O)C(Cc1ccccc1)NCC2 (centres undefined)?
Answer: Ki (D(2) dopamine receptor): 0.64 µM; Ki [1]: 57.6 µM; Ki (D(1A) dopamine receptor): 9.27 µM

Question: Which Ki (D(2) dopamine receptor) does the source give for Oc1ccc(CC2NCCc3ccccc32)cc1O (centres undefined) here?
Answer: 8.79 µM

Question: What about the Ki [1] of the same compound?
Answer: 21.5 µM

Question: And the Ki (D(1A) dopamine receptor)?
Answer: 175 µM
